Measured values gathered from unrelated publications.
Compare with care: the assays were run in different laboratories.
Effect on: cell growth or viability

Nc1c2c(nc3ccccc13)CCCC2O (stereo not drawn)  IC50 (CAL-27; 72 h): > 20 µM
Cc1n(Cc2ccc3ccccc3n2)cc[n+]1Cc1ccc2ccccc2c1  TGI (HOP-92; SRB): 3.81 µM
Cc1cc(C)n(C(=S)[S][Au][PH](CCCCCC[PH]([Au][S]C(=S)n2nc(C)cc2C)(c2ccccc2)c2ccccc2)(c2ccccc2)c2ccccc2)n1  GI50 (UO-31): 0.482 µM
COc1cc(-c2ccc(-c3ccc(C(=N)N)nc3)s2)cc(OC)c1OC  GI50 (HOP-92; SRB): 1.91 µM
CCCCc1ccc2[nH]c(NC(=O)OC)nc2c1  IC50 (CAL-27; 72 h): 0.27 µM
COc1cc(OC)c2nccc(N3CCc4c(cc(Cn5ccnc5)cc4-c4cn(C)nc4C(F)(F)F)C3=O)c2c1  GI50 (K562; ATP luminescence; 5 days): 7.3 µM
COc1cccc2c1C(=O)c1c(O)c3c(c(O)c1C2=O)C[C@@](O)(C(=O)CO)C[C@@H]3O[C@H]1C[C@H](N)[C@H](O)[C@H](C)O1  IC50 (MCF-10A; 48 h): 1.2 µM
COc1cccc(Oc2ccccc2NC(=O)CNC(=O)c2cccc3ccccc23)c1  GI50 (UO-31; SRB; 48 h): 1.82 µM
c1ccc(-c2n(Cc3ccc4ccccc4c3)cc[n+]2Cc2ccc3ccccc3c2)cc1  TGI (HOP-62; SRB): 3.23 µM
C[C@@H](Oc1cc(-c2cnn(C3CCNCC3)c2)cnc1N)c1c(Cl)ccc(F)c1Cl  GI50 (M091; resazurin; 48 h): 0.01 µM
CCCc1n(Cc2ccc3ccccc3n2)cc[n+]1Cc1ccc2ccccc2c1  TGI (HOP-92; SRB): 1.12 µM
COc1cc(Nc2nccc(-c3cnn4nc(OC)ccc34)n2)cc(C(F)(F)F)c1  IC50 (P31-FUJ; ATP luminescence): 1.1 µM
CC(C)(C=O)Cc1cc(C(C)(C)C)c(O)c(C(C)(C)C)c1  IC50 (CAL-27; 72 h): > 20 µM
CCc1n(Cc2ccc3ccccc3n2)cc[n+]1Cc1ccc2ccccc2n1  TGI (HOP-92; SRB): 0.521 µM
COc1ccc(-c2ccc(-c3ccc(C(=N)N)nc3)s2)cc1  GI50 (SN12C): 1.83 µM
